High-throughput results as filed in PubChem BioAssay.
NadD block: inhibitors of S. aureus NadD, primary screen, biochemical, colorimetric, uHTS | Nicotinate-nucleotide adenylyltransferase NadD (Staphylococcus aureus N315) | purified NadD enzyme, colorimetric absorbance read-out | inhibition, % at 20 µM | 0.78% of 360,000 active; in the data active = inhibition above about 26%
ATG4B inh: ATG4B protease inhibitors, primary screen, biochemical, fluorescence, uHTS; Cysteine protease ATG4B (Homo sapiens), Q9Y4P1; ATG4B cleavage of LC3-PLA2, NBD-HPC fluorescence, 1 h; inhibition, % at 8.33 µM; 0.51% of 340,000 active; AID 504462, 2011; in the data active = inhibition above about 40%
UCH37 inh: inhibitors of human UCH37 deubiquitinase, primary screen, biochemical, Ub-AMC cleavage, fluorescence | Ubiquitin carboxyl-terminal hydrolase isozyme L5 (Homo sapiens), Q9Y5K5 | 0.33% of 330,000 active | inhibition, % (test concentration not listed) | purified proteasome/UCH37;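 active = mean inhibition over replicate wells above about 20%, limit read from the data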;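 note: 0% = compound-free wells with enzyme and 100% = wells lacking proteasome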
Target sequence (Q9Y5K5 whole entry, looked up): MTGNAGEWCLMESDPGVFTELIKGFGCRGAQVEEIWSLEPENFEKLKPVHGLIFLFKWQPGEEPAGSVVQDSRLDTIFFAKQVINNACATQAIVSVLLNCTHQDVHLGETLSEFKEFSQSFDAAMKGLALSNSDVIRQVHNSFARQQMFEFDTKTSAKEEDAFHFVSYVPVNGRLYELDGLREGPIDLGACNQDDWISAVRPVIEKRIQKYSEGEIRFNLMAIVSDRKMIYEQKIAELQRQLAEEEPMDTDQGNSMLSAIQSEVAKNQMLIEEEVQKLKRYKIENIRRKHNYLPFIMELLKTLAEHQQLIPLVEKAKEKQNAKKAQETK
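Material: human UCH37 enzyme supplied as purified proteasome complex / Amount: 0.15 nM proteasome as dispensed / Buffer or medium: pH 7.4 Tris-HCl (50 mM) with ovalbumin, ATP-MgCl2, DTT / Times: preincubation 30 min, reaction 25 min, room temperature / Technique: AMC fluorescence from Ub-AMC cleavage, excitation 355 nm, emission 460 nm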
GRIN3A LBD mod: binders of NR3A ligand-binding domain, primary screen, biophysical, differential scanning fluorimetry, uHTS | 2.5% of 340,000 active | Glutamate receptor ionotropic, NMDA 3A (GRIN3A) ligand-binding domain | Tm shift relative to glycine control, % at 25 µM | NR3A LBD differential scanning fluorimetry, Tm shift; 0% = protein alone, 100% = glycine-bound protein;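 active = melting temperature shift of at least 10% of the positive control shift, at one fixed dose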
SENP1 inh: human SENP1 catalytic domain inhibitors, primary screen, biochemical, FRET, uHTS | Sentrin-specific protease 1 (Homo sapiens), Q9P0U3 | recombinant SENP1 catalytic domain, CyPet-SUMO1-YPet FRET cleavage | inhibition, % at 10 µM | 0.21% of 360,000 active | AID 624204, 2012;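 active = inhibition at least 30% at 10 µM, raw YFP signal under a set limit, fluorescence ratio 0.5 to 1.5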;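 note: 0% = enzyme with DMSO and 100% = no enzyme wells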
Target sequence (Q9P0U3 419-644 limits assumed): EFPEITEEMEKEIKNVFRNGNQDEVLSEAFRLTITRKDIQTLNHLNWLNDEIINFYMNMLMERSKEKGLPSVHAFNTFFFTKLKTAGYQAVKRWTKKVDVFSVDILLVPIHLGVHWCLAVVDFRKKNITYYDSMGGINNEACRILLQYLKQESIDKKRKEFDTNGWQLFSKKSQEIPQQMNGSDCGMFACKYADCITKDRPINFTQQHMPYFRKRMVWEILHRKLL
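Compound: 10 µM single point, 0.5% DMSO; Test system: hSENP1 catalytic domain, recombinant; Timing: 50 min reaction at room temperature; Technique: FRET, CFP and YFP emission; Control set: no-enzyme wells low, DMSO-plus-enzyme wells high control.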
NadD conf: inhibitors of S. aureus NadD, confirmation, biochemical, colorimetric, single concentration | shares compounds with NadD block | purified S. aureus NadD, colorimetric enzyme assay | inhibition, % at 20 µM | 13% of 2,000 active | AID 624309, 2012; in the data active = inhibition mostly above about 42%, no sharp cut-off; inactive = mostly below about 42%
* = called active by the depositor; x = no result shown. The list is not random: actives were taken first. Their share in the collection is about 3.6%.

SMILES | NadD block | ATG4B inh | UCH37 inh | GRIN3A LBD mod | SENP1 inh | NadD conf
COc1ccc(C=NNc2nonc2N)cc1OC | x | x | 5 | x | x | x
COc1ccccc1/C=C/C=N/NC(=O)c1cc(-c2ccco2)[nH]n1 | 43* | -3 | x | 8 | -13 | 54*
COC(=O)c1scc(C)c1NN=C(C)c1ccc(F)cc1F | x | x | 0 | x | x | x
COc1ccccc1NC(=O)CC1S/C(=N/N=C(C)C2CCCCC2)NC1=O (configuration not stated) | x | x | -1 | x | x | x
COc1cc(C=NNC(=O)c2ccccn2)ccc1OC(=O)c1ccc(Br)cc1 | x | x | -1 | x | x | x
COc1ccc(-n2c(=S)[nH]c3c(sc(=S)n3-c3ccccc3)c2=O)c(OC)c1 | 30* | -1 | 11 | -4 | 2 | 14
Nc1nonc1-n1nnc(C(=O)N/N=C/c2ccccn2)c1-c1ccccc1 | -3 | -4 | x | 1 | -5 | x
C=CCc1cccc(C=NNC(=O)c2ccccc2OC)c1O | x | x | 5 | x | x | x
ON=Cc1ccccc1Oc1ccc(F)cc1 | x | x | 4 | x | x | x
S=C(Nc1ccc(N2CCOCC2)cc1)Nc1ccc2nc(-c3ccco3)c(-c3ccco3)nc2c1 | 42* | 2 | 5 | -2 | -25 | 2
COc1ccc(NC(=S)Nc2ccc3nccnc3c2)cc1 | 3 | -1 | 8 | 1 | 23 | x
CC(CC(=O)Nc1c(C)cc(C)cc1C)=NNC(=O)c1cnccn1 | x | x | 1 | x | x | x
Cc1ccsc1C=NNC(=O)C1CC(=O)N(c2ccc(F)cc2)C1 (configuration not stated) | x | x | 3 | x | x | x
S=C1Cc2ccccc2N1 | 31* | -4 | 81* | 4 | -2 | 39
CC1CCc2c(sc(NC(=S)NC(=O)c3ccccc3)c2C#N)C1 (configuration not stated) | 9 | -2 | 1 | 1 | 0 | x
COc1ccc(Nc2nc(-c3cc4cccc(OC)c4oc3=O)cs2)cc1 | 44* | -7 | 3 | 16* | 26 | -4
Cc1ccccc1N1CC(C(=O)Nc2nnc(SCC(=O)Nc3nccs3)s2)CC1=O (configuration not stated) | 40* | 16 | 4 | 2 | -1 | 29
Cc1ccc(NC(=O)COC(=O)C2CCN(c3ccc(C(F)(F)F)cn3)CC2)cc1 | 5 | 4 | 1 | 8 | -1 | x
Cc1cc(C(=O)NN=Cc2c[nH]c3ccccc23)c(C)o1 | x | x | 6 | x | x | x
COc1ccccc1NS(=O)(=O)c1cc(NC(=O)Nc2cccc(C)c2)ccc1N1CCCCC1 | 30* | 13 | 1 | 24* | 1 | 47
Cc1cc(C)c2nc(NNC(=O)c3ccc(S(=O)(=O)N4CCc5ccccc5C4)cc3)sc2c1 | 60* | -4 | 3 | 5 | 19 | 61*
O=C(CNc1ccc2c(c1)OCO2)N/N=C\c1cn(Cc2ccccc2)c2ccccc12 | 37* | 36 | x | 0 | 8 | 19
Cc1ccc(NC(=O)C(C)OC(=O)c2cc(=O)[nH]c3ccccc23)cc1S(=O)(=O)N1CCOCC1 (configuration not stated) | 35* | -32 | -27 | -3 | -5 | 41
O=C(N/N=C/c1c(Nc2cccc(C(F)(F)F)c2)nc2ccccn2c1=O)c1ccccc1[N+](=O)[O-] | 32* | -5 | x | 10* | -14 | 5
O=[N+]([O-])c1ccccc1C=Nn1c(-c2cccnc2)n[nH]c1=S | x | x | 5 | x | x | x
SMILES | NadD block | ATG4B inh | UCH37 inh | GRIN3A LBD mod | SENP1 inh | NadD conf
CCCCc1n[nH]c2c1C(=NOCC)CC(C)(C)C2 | x | x | 2 | x | x | x
CC(CC1CC2=C(CC1(C)C)C(C)(C)CCC2)=NNC(N)=S (configuration not stated) | x | x | 4 | x | x | x
CCOC(=O)c1c(-c2ccccc2Cl)csc1NC(=O)CSc1nc(C)cc(=O)[nH]1 | 28* | -3 | 5 | -12 | 1 | 55*
CC1(C)CC(=O)C(C(=O)CCCCC(=O)C2C(=O)CC(C)(C)CC2=O)C(=O)C1 | 1 | 2 | -3 | 2 | 1 | x
CC(C)(C)OC(=O)[C@H](Cc1ccccc1)NC(=O)c1ncn2c1c(=O)[nH]c1ccc(Br)cc12 | 40* | x | x | x | 0 | 4
O=[N+]([O-])c1ccc(-c2nn(-c3ccccc3)cc2/C=N/n2c(-c3cccs3)n[nH]c2=S)cc1 | 43* | -4 | x | -2 | 1 | 3
C#CCN(C[C@H]1[C@H](OC(=O)NCc2ccccc2F)[C@H](OC(=O)NCc2ccccc2F)C[C@H]2C(=O)N(c3ccccc3)C(=O)[C@@H]12)S(=O)(=O)c1ccc(C)cc1 | 30* | x | x | x | 1 | 40
O=C(NN=C1CC2C=CCC12)c1cccs1 (configuration not stated) | x | x | 4 | x | x | x
CCOc1ccc(CCN2C(=O)C(=O)N([C@@H](CC(C)C)CN3CCC[C@H]3CN3C(=O)C(=O)NC[C@@H]3Cc3ccccc3)C[C@@H]2Cc2ccc(O)cc2)cc1 | 35* | x | x | x | 2 | 34
ON=C(c1ccc2c(c1)OCCO2)C1CCCCC1 | x | x | 2 | x | x | x
O=C(N/N=C/c1ccco1)c1cccc(N2Cc3ccccc3C2)c1 | 35* | 5 | x | -4 | 4 | 47
Cn1c2ccccc2c2cc(C=NNC(=O)c3ccccc3F)ccc21 | x | x | -72 | x | x | x
Cc1cc(NC(=O)CSc2nc3c(sc4ccccc43)c(=O)n2CCc2ccccc2)n[nH]1 | 34* | -3 | -8 | 27* | 1 | 2
Cc1ccc(Nc2nc3ccccc3nc2Nc2c(C)n(C)n(-c3ccccc3)c2=O)cc1 | 35* | 0 | -25 | -7 | -82 | 0
COc1ccc(C=Nn2c(N)nc(-c3ccccc3)c2-c2ccccc2)cc1 | x | x | 3 | x | x | x
Cc1ccc(CNC(=O)c2ccc(N3CCC4(CC3)CC(c3ccccc3)=NO4)c(NC(=O)c3ccc(Cl)c([N+](=O)[O-])c3)c2)cc1 | 36* | -5 | 2 | -3 | 1 | -4
NC(=S)N/N=C/c1ccc(-c2ccc([N+](=O)[O-])cc2)o1 | 33* | -15 | x | 2 | -45 | 10
CCOc1ccc(-c2cc(C(=O)NN=C(C)c3cccnc3)c3ccccc3n2)c(OCC)c1 | x | x | -69 | x | x | x
